PMC4135234 (Combinatorial chemistry & high throughput screening, 2014)

What was measured:
MSI = assay: FP MSI RNA binding assay, statement does not separate MSI1 and MSI2; parameters: species or system human; settings: 10 μM
MSI1 [1] = biological target: T1, MSI1 (Homo sapiens, UniProt O43347); assay: Orthogonal SYBR-based EMSA, inhibition of RNA binding to MSI1; settings: 1 mM (LC), MSI Oligo #2 200 pmols, 1000 ng protein
MSI2 [2] = biological target: T2, MSI2 (Homo sapiens, UniProt Q96DH6); assay: Orthogonal SYBR-based EMSA, inhibition of RNA binding to MSI2; settings: 1 mM (LC), MSI Oligo #2 200 pmols, 1000 ng protein
MSI2 [3] = biological target: T2, MSI2; assay: FP probe displacement, 1536-well, MSI2; assay type: binding
Outline: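 Displacement of 10 nM Cy3-C9-r(GUAGUAGU) probe from 1 μM GST-MSI2 was run as a dose response in 1536-well format, with FP read using Cy3 filters. IC50 for displacement came from two independent experiments, each performed in triplicate.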

LIN28A [4] = biological target: T3, LIN28A (Homo sapiens, UniProt Q9H9Z2); assay: Orthogonal SYBR-based EMSA, inhibition of RNA binding to LIN28A; settings: 1 mM (LC), MSI Oligo #2 200 pmols, 1000 ng protein
T3 sequence (Q9H9Z2 1-209): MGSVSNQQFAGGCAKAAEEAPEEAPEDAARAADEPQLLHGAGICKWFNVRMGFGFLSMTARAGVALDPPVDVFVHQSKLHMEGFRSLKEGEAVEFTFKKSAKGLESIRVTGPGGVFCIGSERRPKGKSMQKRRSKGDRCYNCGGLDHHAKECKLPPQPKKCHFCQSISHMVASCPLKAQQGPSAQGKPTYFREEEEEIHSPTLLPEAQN
Outline: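 GST-LIN28A (1000 ng, E. coli-expressed) pre-incubated 30 min at room temperature in EMSA buffer with 1% DMSO, 10 μM test compound or 1 mM oleic acid. Then 200 pmols 15-nt ssRNA MSI Oligo #2 added for 30 min more (20 μL). Native 10% polyacrylamide TBE gel in chilled 0.5X TBE at 4°C, 100V, 2–2.5 h. 2X SYBR Safe stain, imaged. At least two repeats.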

MSI1 [5] = biological target: T1, MSI1; assay: SYBR-based RNA EMSA, ssRNA oligo binding to GST-MSI1; settings: 200 pmols ssRNA oligo, 500 to 2500 ng GST-protein; symbols not defined
LIN28A [6] = biological target: T3, LIN28A; assay: SYBR-based RNA EMSA, ssRNA oligo binding to GST-LIN28A; settings: 200 pmols ssRNA oligo, 500 to 2500 ng GST-protein; symbols not defined
MSI2 [7] = biological target: T2, MSI2; assay: SYBR-based RNA EMSA, ssRNA oligo binding to GST-MSI2; settings: 200 pmols ssRNA oligo, 500 to 2500 ng GST-protein; symbols not defined

T2 sequence (Q96DH6 whole entry): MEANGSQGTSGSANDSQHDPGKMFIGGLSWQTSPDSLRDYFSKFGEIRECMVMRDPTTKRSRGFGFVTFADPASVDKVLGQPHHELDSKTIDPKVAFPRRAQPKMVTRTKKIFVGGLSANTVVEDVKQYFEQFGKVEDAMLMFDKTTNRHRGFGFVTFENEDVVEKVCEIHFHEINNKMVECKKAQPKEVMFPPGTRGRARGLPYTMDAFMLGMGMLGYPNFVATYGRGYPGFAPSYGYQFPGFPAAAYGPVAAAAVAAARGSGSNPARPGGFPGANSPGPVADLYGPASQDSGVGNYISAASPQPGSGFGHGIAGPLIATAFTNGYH
T1 sequence (O43347 whole entry): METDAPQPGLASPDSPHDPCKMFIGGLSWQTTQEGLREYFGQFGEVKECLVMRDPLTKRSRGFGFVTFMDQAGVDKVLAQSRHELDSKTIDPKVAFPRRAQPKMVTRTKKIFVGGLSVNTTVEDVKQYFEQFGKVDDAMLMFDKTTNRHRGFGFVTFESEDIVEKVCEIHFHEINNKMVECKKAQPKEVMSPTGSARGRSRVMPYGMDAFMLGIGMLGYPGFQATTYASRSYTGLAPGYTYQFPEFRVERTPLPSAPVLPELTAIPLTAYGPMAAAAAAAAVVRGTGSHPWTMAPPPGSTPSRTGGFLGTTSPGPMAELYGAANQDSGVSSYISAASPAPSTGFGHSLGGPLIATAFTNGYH

COc1cccc2c1C(=O)c1c(O)c3c(c(O)c1C2=O)C[C@@](O)(C(=O)CO)C[C@@H]3O[C@H]1C[C@H](N)[C@H](O)[C@H](C)O1 [doxorubicin, reference compound]
MSI inhibition activity in FP pilot screen, in words (MSI): inhibiting MSI binding activity

CCCCCCCC/C=C\CCCCCCCC(=O)O [oleic acid, reference compound]
% inhibition of RNA binding to MSI1 (EMSA) (MSI1 [1]): > 80% | % inhibition of RNA binding to MSI2 (EMSA) (MSI2 [2]): > 80% | IC50 (MSI2 [3]): 29 ± 1.7 µM | % inhibition of RNA binding to LIN28A (EMSA) (LIN28A [4]): > 80%

COc1cccc2c1C(=O)c1c(O)c3c(c(O)c1C2=O)C[C@@](O)(C(C)=O)C[C@@H]3O[C@H]1C[C@H](N)[C@H](O)[C@H](C)O1 [daunorubicin, reference compound]
MSI inhibition activity in FP pilot screen, in words (MSI): inhibiting MSI binding activity

CC[C@@]1(O)C[C@H](O[C@H]2C[C@H](N(C)C)[C@H](O)[C@H](C)O2)c2c(cc3c(c2O)C(=O)c2c(O)cccc2C3=O)[C@H]1C(=O)OC [aklavine]
MSI inhibition activity in FP pilot screen, in words (MSI): inhibiting MSI binding activity

CC[C@@]1(O)C[C@H](O)c2c(cc3c(c2O)C(=O)c2c(O)ccc(O)c2C3=O)[C@H]1C(=O)OC [rutilantinone]
MSI inhibition activity in FP pilot screen, in words (MSI): inhibiting MSI binding activity

MSI Oligo #4: ssRNA oligo GUAGUAGUAGUAGUA, 15 nt, 4 MSI binding motifs (RNA, backbone not given here)
Binding affinity(EMSA) MSI1 (MSI1 [5]): highest affinity | Binding affinity(EMSA) LIN28A (LIN28A [6]): highest affinity | Binding affinity(EMSA) MSI2 (MSI2 [7]): highest affinity

ssRNA Oligo #8: non-specific ssRNA oligo AGGGAUCGAAAAUUG, 15 nt, no binding motif (RNA, backbone not given here)
Binding affinity(EMSA) LIN28A (LIN28A [6]): high affinity

CC(=O)[C@]1(O)Cc2c(O)c3c(c(O)c2[C@@H](O[C@H]2C[C@H](N)[C@H](O)[C@H](C)O2)C1)C(=O)c1ccccc1C3=O [idarubicin, reference compound]
MSI inhibition activity in FP pilot screen, in words (MSI): inhibiting MSI binding activity
